Results from ChEMBL document CHEMBL1828552, “Synthesis and studies of novel 2-(4-cyano-3-trifluoromethylphenyl amino)-4-(quinoline-4-yloxy)-6-(piperazinyl/piperidinyl)-s-triazines as potential antimicrobial, antimycobacterial and anticancer agents” (2011).
In brackets after ≈: the same amount, converted by molar mass.

What was measured:
Staphylococcus aureus [1] = assay: Antibacterial activity against 10^5 CFU/mL Staphylococcus aureus MTCC 96 after 24 hrs by disc diffusion technique; type: functional
Outline: (§1)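 Disc diffusion on Mueller–Hinton agar poured 5 mm deep. The surface was swabbed with a 10⁵ CFU/mL […] suspension. Filter-paper discs 6.25 mm in diameter were soaked in compound in DMSO and placed on the agar. Plates were incubated 24 h at 37 ± 1 °C, and the inhibition zone was measured in mm. A DMSO disc served as blank.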

Staphylococcus aureus [2] = assay: Antibacterial activity against 10^5 CFU/mL Staphylococcus aureus MTCC 96 after 24 hrs by agar streak dilution method; type: functional; settings: MTCC 96, 24 h
Outline: (§2)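 Agar streak dilution. Stock 100 µg/mL in DMSO; graded amounts were mixed into molten nutrient agar and poured at 4–5 mm depth. Plates carried serial dilutions over […]. About 10⁵ CFU/mL of each bacterium was applied, and plates were incubated at 37 ± 1 °C for 24 h. MIC was read from the dilution series.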

Bacillus cereus [3] = assay: Antibacterial activity against 10^5 CFU/mL Bacillus cereus MTCC 619 after 24 hrs by disc diffusion technique; type: functional; outline: as §1
Bacillus cereus [4] = assay: Antibacterial activity against 10^5 CFU/mL Bacillus cereus MTCC 619 after 24 hrs by agar streak dilution method; type: functional; settings: MTCC 619, 24 h; outline: as §2
DU-145 = assay: Cytotoxicity against […] human DU145 cells after 48 hrs by SRB assay; type: functional; settings: DU-145, 48 h
Outline: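 SRB assay in DU-145 cells grown in RPMI 1640 with 10% FBS and 2 mM L-glutamine. Cells were plated and held 24 h before addition of four 10-fold concentrations. After 48 h, cells were TCA-fixed, stained with 0.4% SRB and read at 540 nm. GI50, TGI and LC50 were derived against time-zero and control wells; each value is the mean of three experiments.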

Escherichia coli [5] = assay: Antibacterial activity against 10^5 CFU/mL Escherichia coli MTCC 739 after 24 hrs by disc diffusion technique; type: functional; outline: as §1
Escherichia coli [6] = assay: Antibacterial activity against 10^5 CFU/mL Escherichia coli MTCC 739 after 24 hrs by agar streak dilution method; type: functional; settings: MTCC 739, 24 h; outline: as §2
Pseudomonas aeruginosa [7] = assay: Antibacterial activity against 10^5 CFU/mL Pseudomonas aeruginosa MTCC 741 after 24 hrs by disc diffusion technique; type: functional; outline: as §1
Pseudomonas aeruginosa [8] = assay: Antibacterial activity against 10^5 CFU/mL Pseudomonas aeruginosa MTCC 741 after 24 hrs by agar streak dilution method; type: functional; settings: MTCC 741, 24 h; outline: as §2
Klebsiella pneumoniae [9] = assay: Antibacterial activity against 10^5 CFU/mL Klebsiella pneumoniae MTCC 109 after 24 hrs by disc diffusion technique; type: functional; outline: as §1
Klebsiella pneumoniae [10] = assay: Antibacterial activity against 10^5 CFU/mL Klebsiella pneumoniae MTCC 109 after 24 hrs by agar streak dilution method; type: functional; settings: MTCC 109, 24 h; outline: as §2
Salmonella typhi [11] = assay: Antibacterial activity against 10^5 CFU/mL Salmonella typhi MTCC 733 after 24 hrs by disc diffusion technique; type: functional, Salmonella enterica subsp. enterica serovar Typhi
Outline: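 Disc diffusion. Mueller-Hinton agar autoclaved 120 °C 30 min, poured 5 mm deep. Surface swabbed with 10⁵ CFU/mL suspension […]. 6.25 mm filter-paper discs soaked in compound in DMSO; DMSO-only disc as blank. Incubated 37 ± 1 °C, 24 h for bacteria or 48 h for fungi. Ciprofloxacin and ketoconazole discs as reference drugs. Inhibition zone measured in mm.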

Salmonella typhi [12] = assay: Antibacterial activity against 10^5 CFU/mL Salmonella typhi MTCC 733 after 24 hrs by agar streak dilution method; type: functional, Salmonella enterica subsp. enterica serovar Typhi; settings: Salmonella enterica, MTCC 733, 24 h
Proteus vulgaris [13] = assay: Antibacterial activity against 10^5 CFU/mL Proteus vulgaris MTCC 1771 after 24 hrs by disc diffusion technique; type: functional; outline: as §1
Proteus vulgaris [14] = assay: Antibacterial activity against 10^5 CFU/mL Proteus vulgaris MTCC 1771 after 24 hrs by agar streak dilution method; type: functional; settings: MTCC 1771, 24 h; outline: as §2
Shigella flexneri [15] = assay: Antibacterial activity against 10^5 CFU/mL Shigella flexneri MTCC 1457 after 24 hrs by disc diffusion technique; type: functional; outline: as §1
Shigella flexneri [16] = assay: Antibacterial activity against 10^5 CFU/mL Shigella flexneri MTCC 1457 after 24 hrs by agar streak dilution method; type: functional; settings: MTCC 1457, 24 h; outline: as §2
Aspergillus niger [17] = assay: Antifungal activity against 10^5 CFU/mL Aspergillus niger MTCC 282 after 48 hrs by disc diffusion technique; type: functional
Aspergillus niger [18] = assay: Antifungal activity against 10^5 CFU/mL Aspergillus niger MTCC 282 after 48 hrs by agar streak dilution method; type: functional; settings: MTCC 282, 48 h
Outline: (§3)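 Agar streak dilution for fungi. Stock 100 µg/mL in DMSO; graded amounts were mixed into molten Sabouraud dextrose agar and poured at 4–5 mm depth. Serial dilutions ran over […]. About 10⁵ CFU/mL inoculum was applied, with incubation at 37 ± 1 °C for 48 h. MIC was read from the dilution series.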

Aspergillus fumigatus [19] = assay: Antifungal activity against 10^5 CFU/mL Aspergillus fumigatus MTCC 343 after 48 hrs by disc diffusion technique; type: functional
Aspergillus fumigatus [20] = assay: Antifungal activity against 10^5 CFU/mL Aspergillus fumigatus MTCC 343 after 48 hrs by agar streak dilution method; type: functional; settings: MTCC 343, 48 h; outline: as §3
Aspergillus clavatus [21] = assay: Antifungal activity against 10^5 CFU/mL Aspergillus clavatus MTCC 1323 after 48 hrs by disc diffusion technique; type: functional
Aspergillus clavatus [22] = assay: Antifungal activity against 10^5 CFU/mL Aspergillus clavatus MTCC 1323 after 48 hrs by agar streak dilution method; type: functional; settings: MTCC 1323, 48 h; outline: as §3
Candida albicans [23] = assay: Antifungal activity against 10^5 CFU/mL Candida albicans MTCC 183 after 48 hrs by disc diffusion technique; type: functional
Candida albicans [24] = assay: Antifungal activity against 10^5 CFU/mL Candida albicans MTCC 183 after 48 hrs by agar streak dilution method; type: functional; settings: MTCC 183, 48 h; outline: as §3

Compound	inhibition zone (IZ) (Staphylococcus aureus [1])	MIC (Staphylococcus aureus [2])	inhibition zone (IZ) (Bacillus cereus [3])	MIC (Bacillus cereus [4])	GI50 (DU-145)	LC50 (concentration giving 50% net cell kill relative to time zero) (DU-145)	TGI (DU-145)	inhibition zone (IZ) (Escherichia coli [5])	MIC (Escherichia coli [6])	inhibition zone (IZ) (Pseudomonas aeruginosa [7])	MIC (Pseudomonas aeruginosa [8])	inhibition zone (IZ) (Klebsiella pneumoniae [9])	MIC (Klebsiella pneumoniae [10])	inhibition zone (IZ) (Salmonella typhi [11])	MIC (Salmonella typhi [12])	inhibition zone (IZ) (Proteus vulgaris [13])	MIC (Proteus vulgaris [14])	inhibition zone (IZ) (Shigella flexneri [15])	MIC (Shigella flexneri [16])	inhibition zone (IZ) (Aspergillus niger [17])	further results
N#Cc1ccc(Nc2nc(Oc3ccnc4ccccc34)nc(N3CCN(C(c4ccccc4)c4ccccc4)CC3)n2)cc1C(F)(F)F	21 mm	50 µg/mL (≈ 75.9 µM)	22 mm	25 µg/mL (≈ 38 µM)	> 100 µM	> 100 µM	> 100 µM	19 mm	100 µg/mL (≈ 152 µM)	19 mm	100 µg/mL (≈ 152 µM)	17 mm	100 µg/mL (≈ 152 µM)	19 mm	100 µg/mL (≈ 152 µM)	19 mm	100 µg/mL (≈ 152 µM)	21 mm	100 µg/mL (≈ 152 µM)	14 mm	MIC (Aspergillus niger [18]): 100 µg/mL (≈ 152 µM); inhibition zone (IZ) (Aspergillus fumigatus [19]): 20 mm; MIC (Aspergillus fumigatus [20]): 100 µg/mL (≈ 152 µM); inhibition zone (IZ) (Aspergillus clavatus [21]): 16 mm; MIC (Aspergillus clavatus [22]): 100 µg/mL (≈ 152 µM); inhibition zone (IZ) (Candida albicans [23]): 15 mm; MIC (Candida albicans [24]): 100 µg/mL (≈ 152 µM)
N#Cc1ccc(Nc2nc(Oc3ccnc4ccccc34)nc(N3CCN(C(c4ccccc4)c4ccc(Cl)cc4)CC3)n2)cc1C(F)(F)F (stereo not given)	25 mm	12.5 µg/mL (≈ 18 µM)	25 mm	12.5 µg/mL (≈ 18 µM)	> 100 µM	> 100 µM	> 100 µM	23 mm	50 µg/mL (≈ 72.1 µM)	24 mm	12.5 µg/mL (≈ 18 µM)	25 mm	12.5 µg/mL (≈ 18 µM)	25 mm	25 µg/mL (≈ 36.1 µM)	27 mm	6.25 µg/mL (≈ 9.02 µM)	22 mm	25 µg/mL (≈ 36.1 µM)	25 mm	MIC (Aspergillus niger [18]): 25 µg/mL (≈ 36.1 µM); inhibition zone (IZ) (Aspergillus fumigatus [19]): 26 mm; MIC (Aspergillus fumigatus [20]): 25 µg/mL (≈ 36.1 µM); inhibition zone (IZ) (Aspergillus clavatus [21]): 25 mm; MIC (Aspergillus clavatus [22]): 50 µg/mL (≈ 72.1 µM); inhibition zone (IZ) (Candida albicans [23]): 25 mm; MIC (Candida albicans [24]): 25 µg/mL (≈ 36.1 µM)
N#Cc1ccc(Nc2nc(Oc3ccnc4ccccc34)nc(N3CCN(c4ccccc4F)CC3)n2)cc1C(F)(F)F	24 mm	25 µg/mL (≈ 42.6 µM)	27 mm	6.25 µg/mL (≈ 10.7 µM)	> 100 µM	> 100 µM	> 100 µM	26 mm	12.5 µg/mL (≈ 21.3 µM)	22 mm	50 µg/mL (≈ 85.2 µM)	26 mm	12.5 µg/mL (≈ 21.3 µM)	24 mm	25 µg/mL (≈ 42.6 µM)	25 mm	6.25 µg/mL (≈ 10.7 µM)	23 mm	25 µg/mL (≈ 42.6 µM)	25 mm	MIC (Aspergillus niger [18]): 25 µg/mL (≈ 42.6 µM); inhibition zone (IZ) (Aspergillus fumigatus [19]): 25 mm; MIC (Aspergillus fumigatus [20]): 25 µg/mL (≈ 42.6 µM); inhibition zone (IZ) (Aspergillus clavatus [21]): 24 mm; MIC (Aspergillus clavatus [22]): 50 µg/mL (≈ 85.2 µM); inhibition zone (IZ) (Candida albicans [23]): 26 mm; MIC (Candida albicans [24]): 25 µg/mL (≈ 42.6 µM)
N#Cc1ccc(Nc2nc(Oc3ccnc4ccccc34)nc(N3CCN(c4ccc(F)cc4)CC3)n2)cc1C(F)(F)F	25 mm	25 µg/mL (≈ 42.6 µM)	26 mm	6.25 µg/mL (≈ 10.7 µM)	> 100 µM	> 100 µM	> 100 µM	22 mm	50 µg/mL (≈ 85.2 µM)	23 mm	25 µg/mL (≈ 42.6 µM)	23 mm	25 µg/mL (≈ 42.6 µM)	24 mm	25 µg/mL (≈ 42.6 µM)	24 mm	25 µg/mL (≈ 42.6 µM)	21 mm	50 µg/mL (≈ 85.2 µM)	26 mm	MIC (Aspergillus niger [18]): 12.5 µg/mL (≈ 21.3 µM); inhibition zone (IZ) (Aspergillus fumigatus [19]): 24 mm; MIC (Aspergillus fumigatus [20]): 50 µg/mL (≈ 85.2 µM); inhibition zone (IZ) (Aspergillus clavatus [21]): 25 mm; MIC (Aspergillus clavatus [22]): 50 µg/mL (≈ 85.2 µM); inhibition zone (IZ) (Candida albicans [23]): 24 mm; MIC (Candida albicans [24]): 50 µg/mL (≈ 85.2 µM)
COc1ccc(N2CCN(c3nc(Nc4ccc(C#N)c(C(F)(F)F)c4)nc(Oc4ccnc5ccccc45)n3)CC2)cc1	24 mm	25 µg/mL (≈ 41.8 µM)	28 mm	6.25 µg/mL (≈ 10.4 µM)	> 100 µM	> 100 µM	> 100 µM	25 mm	12.5 µg/mL (≈ 20.9 µM)	26 mm	6.25 µg/mL (≈ 10.4 µM)	23 mm	25 µg/mL (≈ 41.8 µM)	24 mm	25 µg/mL (≈ 41.8 µM)	24 mm	12.5 µg/mL (≈ 20.9 µM)	23 mm	12.5 µg/mL (≈ 20.9 µM)	25 mm	MIC (Aspergillus niger [18]): 25 µg/mL (≈ 41.8 µM); inhibition zone (IZ) (Aspergillus fumigatus [19]): 27 mm; MIC (Aspergillus fumigatus [20]): 25 µg/mL (≈ 41.8 µM); inhibition zone (IZ) (Aspergillus clavatus [21]): 28 mm; MIC (Aspergillus clavatus [22]): 12.5 µg/mL (≈ 20.9 µM); inhibition zone (IZ) (Candida albicans [23]): 24 mm; MIC (Candida albicans [24]): 50 µg/mL (≈ 83.5 µM)
